V1aR counter = agonists of human V1a receptor, primary screen, counter-screen for OXTR agonist project, fluorescence, CHO-V1R cells; Fluo-8 calcium fluorescence, agonist mode; 0% DMSO, 100% 3 nM vasopressin; 0.25% of 320,000 active; AID 2797, 2010; activation, % at 3 µM; Vasopressin V1a receptor (Homo sapiens), P37288;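 active = activation above the mean activation of all tested compounds plus 3 SD, per screening run, cut at about 20% in these data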;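 also: signal is peak over basal fluorescence ratio across a 100 second FLIPR read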
Target sequence (P37288 whole entry, looked up): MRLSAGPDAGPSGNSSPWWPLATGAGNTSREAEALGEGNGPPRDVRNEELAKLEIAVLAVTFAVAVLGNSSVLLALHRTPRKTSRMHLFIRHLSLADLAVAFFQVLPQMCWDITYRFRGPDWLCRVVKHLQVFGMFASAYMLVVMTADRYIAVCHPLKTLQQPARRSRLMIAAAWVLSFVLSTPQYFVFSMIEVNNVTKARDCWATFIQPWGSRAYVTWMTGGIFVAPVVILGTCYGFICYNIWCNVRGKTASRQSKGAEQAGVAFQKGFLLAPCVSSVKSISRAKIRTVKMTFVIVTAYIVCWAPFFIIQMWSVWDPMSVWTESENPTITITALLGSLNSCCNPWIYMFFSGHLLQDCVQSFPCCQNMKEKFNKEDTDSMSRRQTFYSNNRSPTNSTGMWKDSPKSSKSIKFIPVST
OXTR potentiate = human OXTR potentiators, primary screen, fluorescence, CHO-OTR cells, Fluo-8 calcium; Oxytocin receptor (Homo sapiens), P30559; Fluo-8 calcium fluorescence, potentiator mode; 0% = oxytocin EC15, 100% = EC100; 0.061% of 320,000 active; activation, % at 3 µM;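 active = activation above that plate's cutoff, the mean activation of tested compounds plus 3 SD, cut at about 6.6% in these data, passing the limit was not always enough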;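 also: 100% uses oxytocin at 75 nM as the full agonist control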
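System: human OTR in CHO cells / Also added: sub-maximal oxytocin, roughly EC15 / Control set: EC15 oxytocin low, 75 nM oxytocin high / Schedule: 6 min compound pre-incubation at room temperature, 100 s kinetic read / Compound: single-point 3.0 µM / Replication: singlicate / Technique: Fluo-8 calcium dye fluorescence / Read-out basis: % activation of max/min ratio relative to oxytocin controls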
OXTR agonist = human OXTR agonists, primary screen, fluorescence, CHO-OTR cells, Fluo-8 calcium. 0.32% of 320,000 active. activation, % at 3 µM. Oxytocin receptor (Homo sapiens), P30559. Fluo-8 calcium fluorescence; normalized: DMSO 0%, oxytocin 100%;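 active = activation above the mean of all tested compounds plus 3 SD, cutoff set per screening run, cut at about 20% in these data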;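 also: peak over basal fluorescence ratio from a 100 s FLIPR kinetic read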
zfTRPN1 agonist = zebrafish TRPN1 channel agonists, primary screen, cell-based, HEK293, calcium fluorescence. 0.18% of 220,000 active. transient receptor potential cation channel N1 (TRPN1/NompC), Danio rerio. HEK293 zebrafish TRPN1-YFP, Fluo-8 calcium fluorescence; 100% = response to 87 µM carbachol. activation, % at 3 µM;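 active = activation above its plate's cutoff, the mean activation of test wells on that plate plus 3 SD, cut at about 19% in these data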;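 also: 0% = DMSO alone and 100% = 87 µM carbachol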
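Material: zebrafish TRPN1-YFP in HEK293 cells. Doses: one dose of 3 µM, 0.3% DMSO. Incubation: dye 1 h 37 °C plus 30 min RT. Measured by: intracellular calcium fluorescence with Fluo-8.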
TRPML3 agonist = human TRPML3 channel agonists, primary screen, cell-based, HEK293 TRPML3-YFP, Fluo-8 calcium fluorescence, 3 µM. Mucolipin-3 (Homo sapiens), Q8TDD5. 100% = the carbachol control signal. activation, % at 3 µM. 0.29% of 220,000 active;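 active = activation above its plate's cutoff, the mean activation of the plate's test wells plus 3 SD, cut at about 12% in these data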;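 also: 0% = DMSO only wells and 100% = carbachol wells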
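Material: HEK293 cells stably carrying human TRPML3-YFP; compound dosing: single dose, 3 µM final nominal compound, 0.3% DMSO final; incubation: 1-h 37 °C dye load, 5-s basal, 120-s post-compound reads; technique: Fluo-8 intracellular calcium fluorescence, excitation 470-495 nm, emission 515-575 nm; read-out basis: percent activation from peak-to-basal fluorescence ratio, scaled between DMSO and carbachol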
An asterisk follows results filed as active; . = not tested or not shown. Compounds with a hit are over-represented: about 0.55% of the library has one in this group of screens.

SMILES | V1aR counter | OXTR potentiate | OXTR agonist | zfTRPN1 agonist | TRPML3 agonist
CN(C)S(=O)(=O)N1C(=O)c2ccccc2C1=O | 1 | -4 | 1 | 0 | 1
CCOC(=O)Cn1c(=O)oc2cc(S(=O)(=O)Nc3ccc(F)cc3)ccc21 | 33* | -10 | 36* | 19* | 7
Cc1cc(C)c(O)c(NC(=S)NC(=O)Cc2ccccc2)c1 | 29* | -20 | 31* | . | .
Cc1ccnc2nc(C(=O)OCC(=O)Nc3ccc4c(c3)OC(F)(F)O4)nn12 | 0 | -5 | 1 | 1 | 0
CCCC(C(=O)Nc1ccc(S(=O)(=O)N2CCOCC2)cc1)c1ccccc1 (centres undefined) | 20* | -16 | 28* | . | .
CN1CCS/C1=C\C=C1/SC(=S)N(CC(=O)O)C1=O | . | . | . | 31* | 10
Cc1cnc(NC(=O)Cc2ccc(Br)cc2)s1 | 1 | -5 | -2 | . | .
CCN(CC)c1ccc(/C=C(\C#N)C(=O)c2ccc(Br)cc2)cc1 | 70* | -11 | 133* | 10 | 6
CN1CCC(N(C)S(=O)(=O)c2ccc(NC(=O)COc3ccc(Cl)cc3)cc2)CC1 | 24* | -10 | 25* | . | .
Cc1cccc(C)c1NC(=O)COC(=O)c1c2c(nc3ccccc13)/C(=C\c1ccc3c(c1)OCO3)CCC2 | 51* | -5 | 52* | 135* | 40*
COc1ccc(N2CCN(C(=O)c3ccc(NS(=O)(=O)c4ccc(F)c(F)c4)cc3)CC2)cc1 | 11 | -6 | 14 | -1 | 0
O=C(/C=C/c1cccs1)NC(=S)NNC(=O)c1ccccc1O | 14 | -12 | 18 | 21* | 14*
CC(C)N(Cc1nc(-c2ccccc2)no1)C(=O)CN(C)S(=O)(=O)c1ccc(Br)cc1 | 0 | -5 | -1 | 1 | 0
N#CNC(=Nc1cccc(F)c1)SCc1cccc(F)c1 | 10 | -10 | 9 | 16 | 13*
O=C(CSc1ccc(-c2cccs2)nn1)NCCc1ccccc1 | 0 | -2 | -2 | -1 | 0
COc1ccccc1-c1cc(C(=O)NC2CCN(C)CC2)c2ccc(Cl)c(C)c2n1 | 12 | -3 | 20* | . | .
Cc1[nH]c2ccccc2c1CN1CCN(c2ccccn2)CC1 | 0 | -6 | 1 | 0 | 1
Cc1ccc(S(=O)(=O)N/N=C/c2ccc(OC3CSC3)cc2)cc1 | 40* | -29 | 24* | 20* | 13*
COc1ccc(C(C)NC(=S)NCc2ccc(F)cc2)cc1 (centres undefined) | 9 | -16 | 9 | . | .
COc1ccc(C)cc1NC(=O)c1ccccc1NS(=O)(=O)c1ccc(Cl)s1 | 8 | -16 | 13 | 22* | 14*
COc1ccc(NC(=O)CSc2cc(C)ccc2C)cn1 | 0 | -14 | -2 | -3 | -1
Cn1cc([N+](=O)[O-])c(C(=O)Nc2nc(-c3ccc(Cl)cc3)cs2)n1 | 36* | -19 | 32* | 2 | 1
COc1ccc(CCn2c(-c3cc([N+](=O)[O-])cc([N+](=O)[O-])c3)nc3nc4ccccc4nc32)cc1OC | -1 | 12* | 1 | -1 | 1
Cc1ccc([N+](=O)[O-])cc1NC(=O)Nc1cccc(F)c1 | . | . | . | 24* | 11
CCOC(=O)C1NN=C(C(=O)c2ccccc2)C1c1ccccc1 (centres undefined) | -1 | -4 | -3 | -1 | -1
SMILES | V1aR counter | OXTR potentiate | OXTR agonist | zfTRPN1 agonist | TRPML3 agonist
C=CCN1C(c2cccc(C(F)(F)F)c2)=CS/C1=C(/C#N)c1nnc(N2CCOCC2)n1-c1ccccc1 | 0 | -7 | -2 | 22* | 61*
Cc1cc(/C=C2/C(=N)N3C(=NC2=O)SN=C3S(C)(=O)=O)c(C)n1-c1ccc(F)cc1 | 2 | -13 | 2 | 1 | 0
COc1ccc(NC(=O)CCN2CCN(S(=O)(=O)c3ccc(F)cc3)CC2)cc1 | 1 | 4 | -1 | . | .
COc1ccc(OC)c(/C=N/NC(=O)CCc2ccc(O)c(O)c2)c1 | 0 | -3 | 1 | 0 | 1
O=c1c(O)c(-c2cccs2)oc2ccccc12 | 59* | -9 | 35* | 26* | 16*
C/C(=N\NC(=O)C1CC1)c1cccc(NC(=O)c2cccc(Cl)c2)c1 | -1 | 0 | 0 | 0 | -1
Cc1cccc(/N=C/c2sc3ccccc3c2O)n1 | 3 | -18 | 1 | 2 | 1
CCN(CC)c1ccc(/C=C2/C(=O)c3ccc(C(=O)O)cc3C2=O)cc1 | 70* | -12 | 135* | 35* | 19*
COc1cc(SC)ccc1C(=O)N1CCCc2ccccc21 | -1 | -22 | -1 | . | .
C#CCOCCOCCOCCNc1nc(N2CCN(C(=O)CCCCCCCCCCNC(=O)Cn3cc(CCCCCN)nn3)CC2)nc(N2CCN(C(=O)CCCCCCCCCCNC(=O)[C@H](CO)n3cc(CCCCCN)nn3)CC2)n1 | 26* | -15 | 25* | . | .
CS(=O)(=O)Nc1ccc(C(=O)NCc2ccccn2)cc1 | 0 | -2 | 0 | 0 | 1
O=C1/C(=C\c2cc([N+](=O)[O-])ccc2O)SC(=S)N1Cc1ccc(Cl)cc1 | 67* | -25 | 96* | . | .
Cc1ccc(S(=O)(=O)NCc2c(-c3ccccc3)c3cc(Cl)ccc3[nH]c2=O)cc1 | 1 | -2 | 0 | 1 | 0
Cc1ccc(NS(=O)(=O)c2ccc(C(=O)N3CCCCCCC3)cc2)cc1 | 15 | -14 | 8 | . | .
COc1ccccc1Nc1nc(-c2ccccc2)nc2ccccc12 | 0 | -7 | -2 | 1 | 1
CC(C)(C)C(=O)NC(=S)NNC(=O)C(c1ccccc1)c1ccccc1 | 127* | -9 | 89* | 168* | 114*
